According to ChEMBL document CHEMBL3864131, “Development, synthesis and structure-activity-relationships of inhibitors of the macrophage infectivity potentiator (Mip) proteins of Legionella pneumophila and Burkholderia pseudomallei” (Bioorg Med Chem, 2016):

Experiments:
[1] = Stability of the compound in methanol/HEPES buffer at pH 7.8 at 40 degC for 24 hrs by HPLC analysis; type: physicochemical; conditions: read-out: Stability
How it was run: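 Compound dilutions incubated for 24 h in methanol with 10 mM HEPES buffer (pH 7.8) at 25 °C and 40 °C. HPLC analysis was done at 0 and 24 h to give the percentage of intact compound remaining.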

in vitro = conditions: mouse, J774.1 cells
[2] = molecular target: Outer membrane protein MIP (Legionella pneumophila, UniProt Q70YI1)
Chain of Outer membrane protein MIP (Q70YI1 21-233 limits assumed): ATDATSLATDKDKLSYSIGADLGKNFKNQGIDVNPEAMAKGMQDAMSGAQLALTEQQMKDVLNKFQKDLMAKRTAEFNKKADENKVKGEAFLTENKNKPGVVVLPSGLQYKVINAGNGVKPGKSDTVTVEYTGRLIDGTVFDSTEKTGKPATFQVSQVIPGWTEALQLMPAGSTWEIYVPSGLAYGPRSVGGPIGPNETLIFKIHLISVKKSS

[3] = Metabolic stability in mouse J774.1 cells at 37 degC after 24 hrs by HPLC analysis; type: ADME, cell-based; conditions: read-out: Stability
How it was run: (§1)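 Compound incubated with J774.1 murine macrophages in RPMI medium at 37 °C, sampled at 0, 1 and 24 h, and the remaining compound quantified by HPLC.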

[4] = Metabolic stability in mouse J774.1 cells at 37 degC after 1 hr by HPLC analysis; type: ADME, cell-based; conditions: read-out: Stability; how it was run: as §1
[5] = Stability in human plasma after 24 hrs by HPLC analysis; type: ADME, cell-free
How it was run: (§2)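 Compound incubated in human plasma and sampled at 1, 4 and 24 h. The decrease in compound concentration was followed by HPLC.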

[6] = Stability in human plasma after 4 hrs by HPLC analysis; type: ADME, cell-free; how it was run: as §2
[7] = Stability in human plasma after 1 hr by HPLC analysis; type: ADME, cell-free; how it was run: as §2

SMILES | remaining at 24 h [1] | IC50 at 24 h (in vitro) | IC50 [2] | remaining at 24 h [3] | remaining at 1 h [4] | Stability [5] | Stability [6] | Stability [7]
COc1cc(CCCOC(=O)[C@@H]2CCCCN2S(=O)(=O)Cc2ccccc2)cc(OC)c1OC | 99% | – | – | – | – | – | – | –
COc1cc(C(=O)NC[C@H](C)OC(=O)[C@@H]2CCCCN2S(=O)(=O)Cc2ccccc2)cc(OC)c1OC | – | > 100 µM | 2.2 µM | – | – | – | – | –
COCCOc1cc(OCCOC)cc(C(=O)OCCOC(=O)[C@@H]2CCCCN2S(=O)(=O)Cc2ccccc2)c1 | 85% | > 80 µM | 8.6 µM | 59% | 98% | – | – | –
C[C@@H](CNC(=O)c1cccnc1)OC(=O)[C@@H]1CCCCN1S(=O)(=O)Cc1ccccc1 | > 95% | > 100 µM | 3.5 µM | 97% | 95% | – | – | –
O=C(NCCOC(=O)[C@@H]1CCCCN1S(=O)(=O)Cc1ccccc1)c1cccnc1 | – | > 100 µM | 11.4 µM | 81% | 82% | 50% | 20% | 5%
O=C(OCCCc1cccnc1)[C@@H]1CCCCN1S(=O)(=O)Cc1cccc([N+](=O)[O-])c1 | – | 48.2 µM | 7.9 µM | – | – | – | – | –
O=C(OCCOc1cccnc1)[C@@H]1CCCCN1S(=O)(=O)Cc1ccccc1 | > 95% | > 100 µM | 7.7 µM | 77% | 88% | – | – | –
O=C(OCCCc1cccnc1)[C@@H]1CCCCN1S(=O)(=O)Cc1ccccc1 | 99% | > 100 µM | 5.8 µM | – | – | – | – | –
O=C(C(=O)N1CCCC[C@H]1C(=O)OCCCc1cccnc1)c1ccccc1 | – | 88.1 µM | 142 µM | – | – | – | – | –
O=C(OCCOC(=O)[C@@H]1CCCCN1S(=O)(=O)Cc1ccccc1)c1cccnc1 | 40% | > 100 µM | 2.6 µM | 50% | 82% | – | – | –
O=C(OCCCc1cccnc1)[C@@H]1CCCCN1S(=O)(=O)Cc1ccc(F)cc1 | > 95% | > 100 µM | 5.7 µM | – | – | – | – | –
O=C(OCCCc1cccnc1)[C@@H]1CCCCN1S(=O)(=O)Cc1ccc(Cl)cc1 | – | 33.6 µM | 2.4 µM | – | – | – | – | –
COc1cc(C(=O)NCCOC(=O)[C@@H]2CCCCN2S(=O)(=O)Cc2ccccc2)ccc1O | – | > 100 µM | 3.2 µM | – | – | – | – | –
COCCOc1cc(OCCOC)cc(C(=O)NCCOC(=O)[C@@H]2CCCCN2S(=O)(=O)Cc2ccccc2)c1 | > 95% | > 100 µM | 5.6 µM | – | – | – | – | –
O=C(OCCCc1cccnc1)[C@@H]1CCCCN1S(=O)(=O)Cc1cccc(Cl)c1 | – | 43.3 µM | 7.5 µM | – | – | – | – | –
CC(C)NC(=O)[C@@H]1CCCCN1S(=O)(=O)Cc1ccccc1 | > 95% | > 100 µM | > 100 µM | – | – | – | – | –
O=C(OCCCc1cccnc1)C1CCCCN1S(=O)(=O)Cc1ccccc1 (racemic) | – | > 100 µM | 10.7 µM | – | – | – | – | –
O=C(OCCO)C1CCCCN1S(=O)(=O)Cc1ccccc1 (racemic) | > 95% | > 100 µM | 94 µM | 86% | 95% | – | – | –
O=C(OCCCc1cccnc1)C1CCCCN1S(=O)(=O)Cc1cccc([N+](=O)[O-])c1 (racemic) | – | 46.7 µM | 8.7 µM | – | – | – | – | –
Nc1cccc(CS(=O)(=O)N2CCCCC2C(=O)OCCCc2cccnc2)c1 (racemic) | – | 62.3 µM | > 100 µM | – | – | – | – | –
O=C(OCCCc1cccnc1)C1CCCCN1C(=O)COc1ccc(Cl)cc1 (racemic) | – | 50.9 µM | 89.3 µM | – | – | – | – | –
O=C(OCCCc1cccnc1)C1CCCCN1S(=O)(=O)Cc1ccc([N+](=O)[O-])cc1 (racemic) | – | 56.7 µM | 3.9 µM | – | – | – | – | –
CC(C)OC(=O)C1CCCCN1S(=O)(=O)Cc1ccccc1 (racemic) | > 95% | > 100 µM | 79.2 µM | – | – | – | – | –
CC(C)Nc1ccc(CS(=O)(=O)N2CCCCC2C(=O)OCCCc2cccnc2)cc1 (racemic) | – | 44.3 µM | 44.5 µM | – | – | – | – | –
CC(C)Nc1cccc(CS(=O)(=O)N2CCCCC2C(=O)OCCCc2cccnc2)c1 (racemic) | – | 57.4 µM | 41.5 µM | – | – | – | – | –
Nc1ccc(CS(=O)(=O)N2CCCCC2C(=O)OCCCc2cccnc2)cc1 (racemic) | – | > 100 µM | 21.4 µM | – | – | – | – | –
C[C@H](CNC(=O)c1cccnc1)OC(=O)[C@@H]1CCCCN1S(=O)(=O)Cc1ccccc1 (single isomer, unassigned) | – | > 100 µM | 11.5 µM | – | – | – | – | –
